# Reference: PMC4404408 (Journal of acquired immune deficiency syndromes (1999), 2014)
# Values joined by “and” are separate entries in the source; they are usually repeats but may differ in a detail not shown here. Identical values can stand only once. Like-named read-outs stand apart in the source and are kept apart here.
# How the values were obtained:
# [1] = Phase I open-label drug interaction PK study, arm B
# [2] = human, in vivo
# [3] = Phase I open-label drug interaction PK study, arm A; conditions: for Cmax: in vivo
# [4] = cited from earlier work
# [5] = Fasting lipid profile, calculated LDL-C; format: in vivo, healthy adult HIV-1 seronegative volunteers
# Procedure, shortened: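 Healthy HIV-seronegative volunteers aged 18–60 (BMI 18–25, ≥50 kg) took pitavastatin with observed dosing on day 4. They then took EFV 600 mg (arm A, night) or DRV/ritonavir 800/100 mg (arm B, morning) on days 5–14, plus pitavastatin 2 mg on days 15–18. Fasting serum total cholesterol, triglycerides and HDL were measured enzymatically on days 0, 4, 14 and 18, and LDL-C was calculated by the Friedewald equation.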
# [6] = human, in vivo; remark: listed apart in the source
# [7] = coadministered with pitavastatin vs DRV/r alone, nonsignificant
# [8] = pitavastatin 4 mg daily with DRV/r 800/100 mg, healthy volunteers
# [9] = pitavastatin 4 mg once daily and lopinavir/r 400/100 mg twice a day, healthy volunteers
smiles,measurement,setting,value
"CC(C)CN(C[C@@H](O)[C@H](Cc1ccccc1)NC(=O)O[C@H]1CO[C@H]2OCC[C@H]21)S(=O)(=O)c1ccc(N)cc1 [DRV, darunavir]",Increase in DRV mean AUC0-τ,[1]; [7],8% and < 10%
same,Increase in DRV mean Cmax,[1]; [7],3% and < 10%
same,"DRV mean plasma concentrations, alone vs coadministered","[1]; with pitavastatin, Fig. 3B",remained similar
"O=C1Nc2ccc(Cl)cc2[C@@](C#CC2CC2)(C(F)(F)F)O1 [EFV, efavirenz]",EFV AUC0-τ geometric mean ratio (90% CI),[2],0.90 (0.75 to 1.06)
same,"EFV mean plasma concentrations, alone vs coadministered",[2],remained similar throughout the entire 24-hour PK period
same,"EFV AUC0-τ, geometric mean","[3]; EFV 600 mg with pitavastatin 2 mg, day 18, N=14",44400 ng·h/mL
same,"EFV Tmax, median (IQR)","[3]; EFV only, day 14, N=14",2.0 (0.9 to 3.0) h
same,Cmax,[3]; human,3720 ng/mL
same,Cmax,"[3]; human, 600 mg",4150 ng/mL
same,AUC,"[3]; human, plasma, oral, 600 mg",49500 ng·h/mL
same,Tmax,"[3]; human, plasma, oral, EFV Tmax, median (IQR), EFV with pitavastatin, day 18, N=14",1.5 h
"O=C(O)C[C@H](O)C[C@H](O)/C=C/c1c(C2CC2)nc2ccccc2c1-c1ccc(F)cc1 [Pitavastatin, pitavastatin]","Pitavastatin Tmax, median (IQR)",[2],2.0 (0.9 to 3.0) h
same,Increase in pitavastatin AUC,[4]; combined with ritonavir-boosted atazanavir,31%
same,Safety of concomitant administration,[4]; lopinavir/ritonavir in combination with pitavastatin,safe and well tolerated
same,Change in pitavastatin Cmax,[4]; [8],minimal or no change
same,Reduction in pitavastatin AUC0-τ,[4]; [8],26%
same,Change of pitavastatin Cmax,[4]; [9],unaffected
same,Reduction of pitavastatin AUC,[4]; [9],~ 20%
same,"Pitavastatin mean plasma concentrations, alone vs coadministered","[1]; with DRV/r, 24-hour PK period, Fig. 3A",similar
same,Change in mean LDL,"[5]; day 0-4, pitavastatin only, arms A and B",decreased
same,Change in mean LDL,"[5]; day 14 to day 18, pitavastatin and either EFV or DRV/r",decreased
O=C1C[C@H](O)C[C@@H](/C=C/c2c(C3CC3)nc3ccccc3c2-c2ccc(F)cc2)O1 [pitavastatin lactone],Pitavastatin lactone median Tmax,[6],2.0 h
CC[C@H](C)C(=O)O[C@H]1C[C@H](O)C=C2C=C[C@H](C)[C@H](CC[C@@H](O)C[C@@H](O)CC(=O)O)[C@H]21 [pravastatin],Decrease of statin AUC by EFV,[4]; coadministered with EFV,40%
same,Increase of pravastatin AUC,[4]; coadministration with lopinavir/ritonavir,33%
same,Reduction of pravastatin exposure,[4]; combined with nelfinavir or saquinavir,about 50%
same,Increase of pravastatin AUC,[4]; in the presence of DRV/r,81%
